# Measurements as given in ChEMBL document CHEMBL4406880, “Design, synthesis, and bioactivity of dihydropyrimidine derivatives as kinesin spindle protein inhibitors” (Bioorg Med Chem, 2019).
# Assays:
# CAKI-1 = test: Growth inhibition of human Caki1 cells assessed as growth percentage at 10 uM incubated for 48 hrs by sulforhodamine B assay relative to control; format: functional; details: CAKI-1, 48 h, read-out: Activity
# Outline: (§1)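 NCI-60 one-dose screen: cells in RPMI 1640 with 5% FBS and 2 mM L-glutamine, plated at 5,000–40,000 cells/well and preincubated 24 h at 37 °C, 5% CO2. Compound is added from a DMSO stock to a final 10 µM and incubated 48 h. Cells are TCA-fixed and stained with sulforhodamine B, read at 515 nm. Output is % growth versus untreated control, with a time-zero plate.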
# DU-145 = test: Growth inhibition of human DU145 cells assessed as growth percentage at 10 uM incubated for 48 hrs by sulforhodamine B assay relative to control; format: functional; details: DU-145, 48 h, read-out: Activity; outline: as §1
# KM12 = test: Growth inhibition of human KM12 cells assessed as growth percentage at 10 uM incubated for 48 hrs by sulforhodamine B assay relative to control; format: functional; details: KM12, 48 h, read-out: Activity
# Outline: (§2)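 NCI-60 one-dose screen. Cells in RPMI 1640 with 5% FBS and 2 mM L-glutamine, seeded at 5,000–40,000 cells/well according to doubling time, and preincubated overnight at 37 °C, 5% CO2. A time-zero plate was TCA-fixed at drug addition. Compound from DMSO stock, final 10 µM, 48 h; DMSO vehicle controls. Fixation with TCA, 10% final (16% for suspension cells). SRB stain, Tris solubilization, A515. Result given as % growth versus untreated cells.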
# OVCAR-3 = test: Growth inhibition of human OVCAR3 cells assessed as growth percentage at 10 uM incubated for 48 hrs by sulforhodamine B assay relative to control; format: functional; details: OVCAR-3, 48 h, read-out: Activity; outline: as §2
# HOP-62 = test: Growth inhibition of human HOP62 cells assessed as growth percentage at 10 uM incubated for 48 hrs by sulforhodamine B assay relative to control; format: functional; details: HOP-62, 48 h, read-out: Activity; outline: as §2
# SNB-75 = test: Growth inhibition of human SNB75 cells assessed as growth percentage at 10 uM incubated for 48 hrs by sulforhodamine B assay relative to control; format: functional; details: SNB-75, 48 h, read-out: Activity
# Outline: (§3)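 NCI-60 single-dose screen. Cells were grown in RPMI 1640 with 5% FBS and 2 mM L-glutamine and plated at 5,000–40,000 cells/well. After an overnight preincubation at 37 °C in 5% CO2, compound was added at a final 10 µM from a DMSO stock, with DMSO/PBS controls. After 48 h, cells were TCA-fixed and stained with 0.4% SRB, and absorbance was read at 515 nm. Growth is given as a percentage of untreated control.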
# A498 = test: Growth inhibition of human A498 cells assessed as growth percentage at 10 uM incubated for 48 hrs by sulforhodamine B assay relative to control; format: functional; details: A498, 48 h, read-out: Activity; outline: as §1
# OVCAR-5 = test: Growth inhibition of human OVCAR5 cells assessed as growth percentage at 10 uM incubated for 48 hrs by sulforhodamine B assay relative to control; format: functional; details: OVCAR-5, 48 h, read-out: Activity; outline: as §3
# HCT-116 = test: Growth inhibition of human HCT116 cells assessed as growth percentage at 10 uM incubated for 48 hrs by sulforhodamine B assay relative to control; format: functional; details: HCT-116, 48 h, read-out: Activity; outline: as §1
# NCI-H226 = test: Growth inhibition of human NCI-H226 cells assessed as growth percentage at 10 uM incubated for 48 hrs by sulforhodamine B assay relative to control; format: functional; details: NCI-H226, 48 h, read-out: Activity; outline: as §2
# [1] = Growth inhibition of human HEK293 cells assessed as cell viability at 6.25 ug incubated for 48 hrs by MTT assay relative to control; format: cell-based; details: read-out: Activity
# [2] = Growth inhibition of human HEK293 cells assessed as cell viability at 100 ug incubated for 48 hrs by MTT assay relative to control; format: cell-based; details: read-out: Activity
# [3] = Growth inhibition of human HEK293 cells assessed as cell viability at 1.56 ug incubated for 48 hrs by MTT assay relative to control; format: cell-based; details: read-out: Activity
# [4] = Growth inhibition of human HEK293 cells assessed as cell viability at 0.39 ug incubated for 48 hrs by MTT assay relative to control; format: cell-based; details: read-out: Activity
# [5] = Inhibition of kinesin (unknown origin) assessed as reduction in ATPase activity using microtubule as substrate measured for 5 to mins; parameters: species or system Homo sapiens
# HEK293 = test: Growth inhibition of human HEK293 cells assessed as cell viability incubated for 48 hrs by MTT assay; format: cell-based; parameters: unit not given here
# Outline: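 HEK 293 normal-cell growth inhibition; measured in triplicate, IC50 reported as mean ± SD.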
# [6] = Growth inhibition of human HEK293 cells assessed as cell viability at 25 ug incubated for 48 hrs by MTT assay relative to control; format: cell-based; details: read-out: Activity
Compound,growth at 10 µM (CAKI-1) [%],growth at 10 µM (DU-145) [%],growth at 10 µM (KM12) [%],growth at 10 µM (OVCAR-3) [%],growth at 10 µM (HOP-62) [%],growth at 10 µM (SNB-75) [%],growth at 10 µM (A498) [%],growth at 10 µM (OVCAR-5) [%],growth at 10 µM (HCT-116) [%],growth at 10 µM (NCI-H226) [%],"viability at 48 h, 6.25 ug [1] [%]","viability at 48 h, 100 ug [2] [%]","viability at 48 h, 1.56 ug [3] [%]","viability at 48 h, 0.39 ug [4] [%]",IC50 [5] [µM],IC50 (HEK293),"viability at 48 h, 25 ug [6] [%]"
CC1=C(C(=O)OC(C)C)C(c2ccc3c(c2)OCO3)NC(=O)N1 (racemic),93.9,108,106,114,117,105,104,103,96.4,101,–,–,–,–,–,–,–
CC(=O)C1=C(C)NC(=O)NC1c1ccc2c(c1)OCO2 (racemic),91.4,118,110,115,103,94.1,120,102,108,99.6,–,–,–,–,–,–,–
CC1=C(C(=O)c2ccccc2)C(c2ccc3c(c2)OCO3)NC(=S)N1 (racemic),35.6,78.7,20,12.9,51.8,-1.4,-12.5,72.5,20.1,66.5,69.9,46,79.5,86.8,10.7,62.02,57.9
CC1=C(C(=O)OC(C)C)C(c2ccc3c(c2)OCO3)NC(=S)N1 (racemic),93.8,109,108,121,119,95.2,109,105,95.6,84.1,–,–,–,–,–,–,–
CC(=O)C1=C(C)NC(=S)NC1c1ccc2c(c1)OCO2 (racemic),91.9,111,109,109,104,90.1,115,101,104,102,–,–,–,–,–,–,–
O=C1C2=C(NC(=S)NC2c2ccc3c(c2)OCO3)c2ccccc21 (racemic),87.4,112,109,113,104,81,109,106,110,92.6,–,–,–,–,–,–,–
CC(=O)N1C(=S)NC(C)=C(C(=O)OCC(C)C)C1c1ccc2c(c1)OCO2 (racemic),96.2,99.6,93.8,96.8,91.9,92.2,104,99.4,93.5,94.6,–,–,–,–,–,–,–
CC1=C(C(=O)OCC(C)C)C(c2ccc3c(c2)OCO3)NC(=O)N1 (racemic),96.3,109,104,117,114,100,121,104,105,93.1,–,–,–,–,–,–,–
CC1=C(C(=O)c2ccccc2)C(c2ccc3c(c2)OCO3)NC(=O)N1 (racemic),91.1,105,99.9,106,99.2,91.4,–,106,98.9,97.4,–,–,–,–,–,–,–
O=C1NC2=C(C(=O)c3ccccc32)C(c2ccc3c(c2)OCO3)N1 (racemic),90.9,114,111,115,96.1,78.5,112,105,108,102,–,–,–,–,–,–,–
COCCOC(=O)C1=C(C)NC(=O)NC1c1ccc2c(c1)OCO2 (racemic),90.4,108,102,110,108,89.6,87,101,107,98,–,–,–,–,–,–,–
CC1=C(C(=O)OCc2ccccc2)C(c2ccc3c(c2)OCO3)NC(=O)N1 (racemic),89.5,107,105,119,114,96,105,106,88.3,95.9,–,–,–,–,–,–,–
CC1(C)CC(=O)C2=C(C1)NC(=O)NC2c1ccc2c(c1)OCO2 (racemic),93.9,107,108,115,122,97.5,124,108,101,109,60.1,43.5,71.5,78,3.95,33.2,50.9
CC(=O)N1C(=S)NC(C)=C(C(=O)OC(C)C)C1c1ccc2c(c1)OCO2 (racemic),97.2,104,99.7,109,88.5,97.2,114,107,93.8,94.8,–,–,–,–,–,–,–
COCCOC(=O)C1=C(C)NC(=S)NC1c1ccc2c(c1)OCO2 (racemic),99.8,108,100,111,98,–,96.1,109,103,90.2,–,–,–,–,–,–,–
CC1=C(C(=O)OCC(C)C)C(c2ccc3c(c2)OCO3)NC(=S)N1 (racemic),86.6,109,99.1,109,121,94.1,121,105,101,97.1,–,–,–,–,–,–,–
COCCOC(=O)C1=C(C)NC(=S)N(C(C)=O)C1c1ccc2c(c1)OCO2 (racemic),97.4,106,95.9,101,87.7,83,85.3,102,103,96.6,–,–,–,–,–,–,–
CC1=C(C(=O)OCc2ccccc2)C(c2ccc3c(c2)OCO3)NC(=S)N1 (racemic),81.8,101,91.9,98.4,106,–,72.8,100,93.1,95.8,–,–,–,–,–,–,–
